# This excerpt belongs to a sample that is enriched for hits.
# CHOP inh: blocks CHOP induction under ER stress | CHO-K1 CHOP-promoter luciferase, tunicamycin-induced, 15-18 h | inhibition, % at 10 µM | 220,000 tested, 3.8% active | AID 2732;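 active means compounds that reduced the stress-induced luciferase reporter signal by more than about 70% of percent inhibition, limit read from the data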
# XBP1 UPR activ: adaptive UPR (XBP1) activation; 330,000 tested, 0.33% active; activation, % at 20 µM; CHO-XBP1 luciferase reporter, IRE1-XBP1 UPR activation, luminescence; percent of tunicamycin response, DMSO as zero;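 active means versus positive control, 20 µM dose yields 30% or more activation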
#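 Material: CHO cell line with stable XBP1 luciferase reporter; buffer or medium: F12 medium containing 10% fetal bovine serum; compound: single point, 20 µM final compound, 1% DMSO; incubation: 6 h treatment, 37 °C; measured by: glow luminescence from Steady-Glo reagent; evaluation: activation, % of tunicamycin; control set: tunicamycin high, DMSO low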
# CHOP UPR activ: activators of apoptotic arm of unfolded protein response (CHOP); CHO-CHOP luciferase reporter, UPR activation, luminescence; percent of tunicamycin response over DMSO baseline; activation, % at 10 µM; 330,000 tested, 0.34% active; AID 449763;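 active means at 10 µM dose, activation of 40% or more, normalized to positive control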
#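 Test system: CHO CHOP reporter cells. Input: 500 CHO-CHOP cells per well. Medium: F12 with 10% FBS. Technique: luciferase luminescence. Measure: percent activation relative to tunicamycin control. Dosing: 10 µM compound, 0.5% DMSO. Timing: 16-18 h cell attachment, then 6 h compound exposure, 37 °C.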
# Tb MetRS inh: Trypanosoma brucei MetRS inhibition; 360,000 tested, 0.4% active; inhibition, % at 11.9 µM; purified T. brucei MetRS, ATP depletion, Kinase-Glo luminescence;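 active means inhibition above a per-plate cutoff of the control wells' mean inhibition plus 3 SD, cut at about 5.5% in these data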
#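 technique = Kinase-Glo luminescence, ATP depletion format | system = purified MetRS (methionyl-tRNA synthetase) enzyme from Trypanosoma brucei | timing = 15 min preincubation, 2 h reaction, all 25 °C | evaluation = percent inhibition versus plate control medians | dosing = single dose, 11.9 µM final nominal, 0.9% final DMSO | also added = substrates ATP, L-methionine and bulk Escherichia coli tRNA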
# V-ATPase pH: alters yeast V-ATPase proton transport; S. cerevisiae, pHLuorin cytosolic pH fluorescence; response, % at 10 µM; 350,000 tested, 0.37% active; in the data active means response mostly above about 7.3%, no sharp cut-off; inactive means mostly below about 5.4%; further: actives read high
# Hits are given with their value; n = inactive; x = no result given.
SMILES,CHOP inh,XBP1 UPR activ,CHOP UPR activ,Tb MetRS inh,V-ATPase pH
Clc1ccc(-c2cnc(Oc3ccccc3)nc2)cc1,n,n,n,n,n
COc1ccc(NC(=O)CN2c3cccc4cccc(c34)S2(=O)=O)cc1OC,x,x,x,n,n
Cc1cc(C)c(S(=O)(=O)c2c(C)cccc2C)c(OCC(C)C)n1,74,n,n,n,n
Clc1nssc1=Nc1ccccc1,86,x,x,n,n
Cc1nc2scc(-c3ccc(C(C)(C)C)cc3)c2c(=O)n1N,76,n,n,n,n
Cc1ccc(C)n1-c1ccc(-c2ccnc(N)n2)cc1,n,x,x,n,n
CCOC(=O)c1c(NC(=O)C2C3CCC(O3)C2C(=O)O)sc2c1CCC(CC)C2 (stereo not drawn),n,n,n,n,n
O=C(Nc1ccc(F)cc1)c1oc2ccccc2c1NC(=O)C1CCCC1,71,n,n,n,n
CCOc1ccc2[nH]c3c(NCCN(C)C)ncnc3c2c1,x,n,n,n,n
CC1ON=C(c2ccccn2)N(Cc2ccc3c(c2)OCO3)C1=O (stereo not drawn),x,x,x,n,x
Cc1c2c(nc3ccccc13)CCC(C(C)(C)C)C2 (stereo not drawn),72,n,n,n,n
CCCCOP(=O)(OCCCC)C1(C)CC(=O)CC(C)(C)C1 (stereo not drawn),x,x,x,n,n
O=C(NCc1ccccc1)C(c1ccc(-c2ccccc2)cc1)N1CCN(CCN2CCOCC2)CC1 (stereo not drawn),x,x,x,n,x
COc1ccc(-c2noc(CCC(=O)O)n2)cc1,n,n,n,n,n
Cc1nn(Cc2ccc(Cl)cc2)c(=O)n1N(C)c1ncc(C(F)(F)F)cc1Cl,81,n,n,n,n
Cc1ccc(SCC(=O)NC(=O)NCCC(C)C)c(C)c1,80.7,n,n,n,n
CCc1ccc(NC(=O)CCc2ccc(CC)o2)cc1,x,n,n,n,n
O=C(Nc1nnc([C@@H]2C[C@H](O)[C@@H](CO)O2)s1)c1cccc(C(F)(F)F)c1,x,x,x,n,x
CN(Cc1ccc(Cl)s1)C(=O)CCl,105,n,n,n,n
Cc1nc2c(OCc3ccc(OC(F)F)cc3)cccn2c1N(C)C(=O)CCC1CCCC1,x,x,x,n,x
CCc1ccc(-c2nc(CSCC(=O)N3CCN(c4ncccn4)CC3)c(C)o2)cc1,90,n,n,n,n
Cc1ccc(C)c(N2CCN(C(=S)Nc3ccc4nc(N5CCN(C)CC5)cc(C)c4c3)CC2)c1,77.1,n,n,n,n
COC(=O)c1sccc1N/N=C/c1cccc(OC)c1O,83,n,n,n,n
O=C(NCc1n[nH]c(=S)n1-c1ccc(F)cc1)c1ccc(S(=O)(=O)N2CCOCC2)cc1,82,n,n,n,n
Cc1cccc(NC(=S)NC(=O)Cc2ccccc2)c1C,x,n,n,n,n
SMILES,CHOP inh,XBP1 UPR activ,CHOP UPR activ,Tb MetRS inh,V-ATPase pH
Cc1ccc(S(=O)(=O)C2(C(=O)N3CCN(c4cc(C)ccc4C)CC3)CC2)cc1,n,n,n,n,n
Cc1ccc(NC(=O)COC(=O)C2(C)CC2(Cl)Cl)cc1S(=O)(=O)N1CCOCC1 (stereo not drawn),x,n,n,n,23.2
COc1ccc(NC(=O)c2cc(C3CCCCN3C(=O)CCCc3ccccc3)on2)c(C)c1 (stereo not drawn),x,x,x,n,x
Oc1ccccc1-c1nnc(COc2ccccc2)o1,n,n,n,n,n
COC(=O)N1C(=O)[C@@](c2ccccc2)(C2CCCCC2)N1C(=O)OC,x,n,n,n,n
COc1cccc(C(=O)N2CCN(Cc3ccccc3C(F)(F)F)CC2)c1,71.4,n,n,n,n
CCCn1ncc(CN2CCN(Cc3ccsc3)C(CCO)C2)c1C (stereo not drawn),n,n,n,n,n
COc1ccc(S(=O)(=O)N2CCC(c3cc(-c4cccc5ccccc45)n[nH]3)CC2)cc1,83.9,n,n,n,n
Cc1ccc(NC(=S)Nc2ccc(OC(F)F)c(Cl)c2)cc1Cl,90.7,x,x,n,n
Cc1cc(Cl)ccc1OC(C)C(=O)Nc1cnn(CCCC(=O)O)c1 (stereo not drawn),x,n,n,n,n
NC(=O)CC(NC(=O)Cc1cccc2ccccc12)c1ccc(N2CCN(c3ccc(F)cc3)CC2)c([N+](=O)[O-])c1 (stereo not drawn),94,n,n,n,n
COC(=O)C1=CN(c2ccc(OC)cc2OC)C(N)=C(C#N)C1c1cccc([N+](=O)[O-])c1 (stereo not drawn),x,x,x,n,x
O=C(CCl)N=c1sccn1Cc1ccc(Cl)cc1Cl,n,n,42.0,n,n
Nc1c(C(=O)NCc2ccccc2)c2nc3ccccc3nc2n1-c1ccc2c(c1)OCO2,79,n,n,n,n
OC(COc1ccc2ccccc2c1Br)Cn1cnc(-c2ccccc2)c1 (stereo not drawn),75.8,n,n,n,n
Cc1cc2c(cc1C)NC(=O)CC(C(F)(F)C(F)(F)C(F)(F)F)=N2,72.9,n,n,n,n
COc1ccc(CN2C(=O)C(CC(=O)NC3CCCC3)CC(C(=O)N(C)C)=C2C)cc1 (stereo not drawn),x,x,x,n,n
CN(C(=O)c1ccc(Cl)c([N+](=O)[O-])c1)C1(C)CCS(=O)(=O)C1 (stereo not drawn),x,n,n,n,n
Cc1cccc(OCCCCc2c(C)n[nH]c2C)c1C,95,n,n,n,n
Cc1cccc(/C=N/n2c(-c3cc(-c4ccccc4)n[nH]3)n[nH]c2=S)c1,75,n,n,n,n
CCCCCn1c(SCc2cccc(C)c2)nc2c1c(=O)[nH]c(=O)n2C,92,n,n,n,n
COc1ccc(OC)c(NC(=S)NC(=O)c2ccc(Br)o2)c1,x,n,n,n,n
S=c1[nH]nc(-c2ccncc2)n1/N=C/c1cn(-c2ccccc2)nc1-c1ccc(Cl)cc1,91,n,n,n,n
O=c1[nH]c(C2C3CC4CC(C3)CC2C4)nc2ccccc12 (stereo not drawn),73,n,n,n,n
Cc1cc(C)c(C#N)c(SCC(=O)OC2CCCCC2)n1,77,n,n,n,n
CCc1cc(C(=O)NC2CCCc3c2cnn3-c2ccc(F)cc2F)no1 (stereo not drawn),x,x,x,n,n
Cc1ccc(CNCC(O)(c2ccc(F)cc2)c2ccc(F)cc2)cc1,86,n,n,n,n
COc1ccc(-c2n[nH]c(C)c2-c2ccc(Cl)cc2)c(O)c1OC,89.7,n,n,n,n
O=C(/C=C/c1cccc([N+](=O)[O-])c1)N1CCN(c2ccc(F)cc2)CC1,n,n,n,n,n

# Screening data deposited in PubChem BioAssay by several laboratories.
